Assay outcomes deposited in PubChem by several laboratories.
SR-BI HDL uptake = inhibitors of mouse SR-BI mediated HDL lipid uptake | inhibition, % at 12.5 µM | AID 488896 | ldlA[mSR-BI] CHO cells, DiI-HDL uptake fluorescence, 3 h | actives 0.96% (n = 320,000);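 active means mean replicate inhibition of at least 70% and a set share of replicates each scoring 70 or more; inconclusive means meets just one of the two criteria; inactive means fails both criteria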
Target sequence (Q61009 whole entry, looked up): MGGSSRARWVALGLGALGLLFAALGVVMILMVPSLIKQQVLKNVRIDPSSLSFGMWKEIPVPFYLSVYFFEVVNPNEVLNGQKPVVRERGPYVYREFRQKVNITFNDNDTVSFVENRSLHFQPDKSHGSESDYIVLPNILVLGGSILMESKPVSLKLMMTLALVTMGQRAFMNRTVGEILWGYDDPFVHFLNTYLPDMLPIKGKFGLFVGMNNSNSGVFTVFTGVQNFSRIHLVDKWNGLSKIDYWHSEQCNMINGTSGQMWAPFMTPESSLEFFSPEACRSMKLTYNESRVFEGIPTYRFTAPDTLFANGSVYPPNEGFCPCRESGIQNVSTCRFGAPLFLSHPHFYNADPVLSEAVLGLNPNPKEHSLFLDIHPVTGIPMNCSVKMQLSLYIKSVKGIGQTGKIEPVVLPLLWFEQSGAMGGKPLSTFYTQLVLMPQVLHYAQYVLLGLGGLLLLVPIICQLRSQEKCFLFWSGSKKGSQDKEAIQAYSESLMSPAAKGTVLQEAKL
HIF act = HIF pathway transcriptional activation; actives 0.32% (n = 300,000); AID 1910; U2OS HRE-luciferase reporter, luminescence; normalized: DMSO 0%, desferrioxamine 100%; activation, % at 7.5 µM (by protocol);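 active means mean activation of at least 10% of the iron chelator positive control signal, with at least half of replicates also reaching 10%; inconclusive means mean and replicate majority disagree about reaching 10%; inactive means mean and most replicates under 10%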
ABCB6 inh MLPCN = human ABCB6 transporter inhibition | Q9NP58 | K562-ABCB6 porphyrin accumulation, flow cytometry, 1 h; hits give low values | fluorescence ratio to DMSO, % at 10 µM | actives 0.19% (n = 360,000);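 active means fluorescence ratio to DMSO below 75%, the collection mean minus 3 SD; inconclusive means too few cells collected in the well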;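 further: signal is porphyrin accumulated inside mitochondria; lower ratio means ABCB6 inhibition with less porphyrin fluorescence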
SR-BI uptake up = activators of SR-BI mediated HDL lipid uptake; activation, % at 12.5 µM; AID 504775; actives 0.096% (n = 320,000); CHO ldlA[mSR-BI] cells, DiI-HDL uptake fluorescence, 3 h; 100 = double the neutral-control signal;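 active means mean replicate activation of at least 60% and every replicate at or above 60%; inconclusive means mean or all-replicate condition met, but not both; inactive means mean below 60% and not all replicates reaching 60%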
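System: LDL receptor-deficient CHO ldlA cells overexpressing murine SR-BI | Timing: 3 h uptake period with compound, 37 °C | Medium: HEPES-buffered (25 mM, pH 7.4) F12 plus 0.5% BSA | Dosing: Single-point compound dose | Signal: Bottom-read fluorescence, 550/595 nm | Read-out: Retained DiI signal reflecting DiI-HDL uptake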
AHR act = activates the human aryl hydrocarbon receptor. P35869. AHR-responsive luciferase reporter cells, luminescence. activation, % at 5 µM. actives 2.5% (n = 320,000); in the data active means activation above about 47%
GAA850 FXN act = frataxin GAA850 promoter activation. activation, % at 6 µM. HEK293 lucGAA850 FXN promoter luciferase reporter, 24 h; percent of 10 µM SAHA response. actives 0.56% (n = 360,000);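 active means activation above the average of all compounds screened plus 3 SD, cutoff fixed separately per campaign, cut at about 7.5% in these data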
DiI quench = counter-screen for SR-BI lipid transfer inhibitors: DiI fluorescence quenchers; shares compounds with SR-BI HDL uptake; cell-free DiI-HDL fluorescence quenching, 30 min; AC50, µM (doses to about 35 µM); actives 20% (n = 470);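 active means quenching, a falling signal, with AC50 below a set limit tied to the top valid dose, actives reach about 32 µM in these data; inconclusive means no clear call, values can overlap the other calls; inactive means rising signal, and the rest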
Large screens that a line does not name were inactive (follow-up assays come after a bar, where shown). The list is not random: actives were taken first. Their share in the collection is about 3.9%.

COc1ccc(NC(=O)c2cc(-c3ccccn3)nc3ccccc23)c(OC)c1	none (no result: HIF act)
Cc1cccc(N2CCN(C(=O)CN3C(=O)NC4(CCCCCC4)C3=O)CC2)c1C	SR-BI HDL uptake 73 (no result: HIF act, AHR act) | DiI quench inactive
COc1cc(C2CC(=O)c3c([nH]c(C(=O)OCCOC(C)C)c3C)C2)cc(OC)c1OC (centres undefined)	SR-BI HDL uptake 82 | DiI quench inactive
CC(C)OCCCNC1=C(Cl)C(=O)c2ccccc2C1=O	none (no result: SR-BI HDL uptake, SR-BI uptake up)
Cc1cc(C)cc(N2CN=C3SCC(=O)N3C2)c1	SR-BI HDL uptake inconclusive | DiI quench inactive
COc1cc([N+](=O)[O-])ccc1NC(=O)NCC1CCN(Cc2ccc(Cl)cc2)CC1	SR-BI HDL uptake 83 | DiI quench inactive
COc1ccc2[nH]c(=O)c(C(c3nnnn3C3CCCCC3)N3CCN(C)CC3)cc2c1 (centres undefined)	none
O=C(NCCc1ccccc1)C1CCN(C(=O)c2sccc2-n2cccc2)CC1	SR-BI HDL uptake 81 | DiI quench inactive
O=C(CSc1nnnn1-c1ccc(F)cc1)Nc1nc2ccccc2s1	none
CN(Cc1ccc(F)cc1)C(=O)CCc1nnc(-c2ccccc2)o1	none
COCCCN(C(=O)c1ccco1)c1nc(-c2ccc(OC)cc2)cs1	SR-BI HDL uptake 111 | DiI quench inactive
COc1ccc(OC[C@@H](O)CNC(=O)c2cccc3c2C(=O)c2ccc(-c4ccc(F)cc4OCc4ccccc4)cc2S3(=O)=O)cc1	SR-BI HDL uptake 80 (no result: HIF act) | DiI quench inactive
Cc1c(C(=O)OCC2CCCO2)[nH]c2c1C(=O)CC(c1ccco1)C2 (centres undefined)	none | DiI quench inactive
COc1cccc2c1cc1c(=O)n(CC(=O)N3CCN(c4cccc(C)c4C)CC3)nc(C)n12	none (no result: HIF act, AHR act) | DiI quench inactive
Cc1c2c(nc3c(C(=O)NC4CC4)cnn13)CCCC2	none
COC(=O)c1cc2c(ccn2-c2ccc(F)cc2)n1Cc1ccc(C#N)cc1	SR-BI HDL uptake 78 | DiI quench inactive
COc1ccc(NC(=O)Nc2nnc(-c3ccccc3SCc3ccccc3)s2)cc1	SR-BI HDL uptake 101, AHR act 51 | DiI quench 3.2µM
CC(C)CN(CC(C)C)C(=O)COn1nnc2ccc(S(=O)(=O)N3CCOCC3)cc21	SR-BI HDL uptake 70 (no result: HIF act) | DiI quench inactive
Fc1ccc(/C=N/n2cnn(Cc3ccccc3Cl)c2=S)cc1	none
N#Cc1sc2nc(C3CC3)cc(-c3ccc(Cl)cc3)c2c1N	SR-BI HDL uptake inconclusive | DiI quench inactive
Cc1cc(C)c2c(c1)NC(c1cc3c(cc1Br)OCO3)C1CC=CC21 (centres undefined)	SR-BI HDL uptake inconclusive | DiI quench inactive
COc1ccccc1CNC(=O)C1CCN(C(=O)c2sccc2-n2cccc2)CC1	SR-BI HDL uptake inconclusive | DiI quench inactive
COc1ccc(OC)c(CCNC(=O)c2ccc(NC3=NC4CS(=O)(=O)CC4S3)cc2)c1 (centres undefined)	SR-BI HDL uptake 83 | DiI quench inactive
O=C(COC(=O)c1ccccc1O)Nc1cccc2ccccc12	none (no result: HIF act)
CC(C)(C)C(=O)Nc1sc2c(c1-c1nc3ccccc3[nH]1)CCCC2	SR-BI HDL uptake 104 | DiI quench 9µM
COc1ccc(NC(=O)CN2CCCCC2)cc1S(=O)(=O)N1CCCCC1	none (no result: HIF act)
COc1ccc(N2CC(C(=O)N3CCN(S(=O)(=O)c4ccc(F)c(F)c4)CC3)CC2=O)c(OC)c1 (centres undefined)	none (no result: HIF act, AHR act) | DiI quench inactive
COc1ccc([N+](=O)[O-])cc1NC(=O)Cc1noc2ccc(C)cc12	none
CNc1nc(-c2ccc3c(c2)CCN3C(=O)c2ccccc2F)c(C)s1	none | DiI quench inactive
c1ccc(CC2CCN(C(c3cccs3)c3nnnn3C3CCCC3)CC2)cc1 (centres undefined)	none (no result: HIF act)
c1ccc(Nc2nnc(SCc3cccc4ccccc34)s2)cc1	none (no result: SR-BI HDL uptake, SR-BI uptake up)
O=C(Nn1c(-c2ccc(Br)cc2)nc2ccccc2c1=O)c1ccncc1	none
Cc1cc(C)nc(Nc2n[nH]c(-c3ccc(C(C)(C)C)cc3)n2)n1	SR-BI HDL uptake 108 | DiI quench 11µM
